Key:
Mus musculus = experiment: Antinociceptive activity against acetone-induced chronic constriction injury in mouse paw assessed as duration of pain behavior at 100 mg/kg, po pretreated 30 mins before formalin challenge relative to control; assay type: functional; conditions: in the assay text read “acetone testing” for “formalin challenge”
In short: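 Mice underwent chronic constriction injury surgery (Bennett and Xie) and recovered 1–2 weeks. After 100 mg/kg po dosing 30 min before testing and 1 h acclimation on a wire mesh platform, 100 µL acetone was applied to the injured plantar hindpaw. Flinching, licking and biting were recorded for 1 min, with reduction relative to vehicle.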

[1] = target: T1, Nitric oxide synthase 3 (Homo sapiens) (UniProt P29474); experiment: Inhibition of human eNOS expressed in HEK293 cells assessed as NO production at 100 uM by transient transfection assay relative to BBS-4; assay type: cell-based
T1 sequence (whole entry): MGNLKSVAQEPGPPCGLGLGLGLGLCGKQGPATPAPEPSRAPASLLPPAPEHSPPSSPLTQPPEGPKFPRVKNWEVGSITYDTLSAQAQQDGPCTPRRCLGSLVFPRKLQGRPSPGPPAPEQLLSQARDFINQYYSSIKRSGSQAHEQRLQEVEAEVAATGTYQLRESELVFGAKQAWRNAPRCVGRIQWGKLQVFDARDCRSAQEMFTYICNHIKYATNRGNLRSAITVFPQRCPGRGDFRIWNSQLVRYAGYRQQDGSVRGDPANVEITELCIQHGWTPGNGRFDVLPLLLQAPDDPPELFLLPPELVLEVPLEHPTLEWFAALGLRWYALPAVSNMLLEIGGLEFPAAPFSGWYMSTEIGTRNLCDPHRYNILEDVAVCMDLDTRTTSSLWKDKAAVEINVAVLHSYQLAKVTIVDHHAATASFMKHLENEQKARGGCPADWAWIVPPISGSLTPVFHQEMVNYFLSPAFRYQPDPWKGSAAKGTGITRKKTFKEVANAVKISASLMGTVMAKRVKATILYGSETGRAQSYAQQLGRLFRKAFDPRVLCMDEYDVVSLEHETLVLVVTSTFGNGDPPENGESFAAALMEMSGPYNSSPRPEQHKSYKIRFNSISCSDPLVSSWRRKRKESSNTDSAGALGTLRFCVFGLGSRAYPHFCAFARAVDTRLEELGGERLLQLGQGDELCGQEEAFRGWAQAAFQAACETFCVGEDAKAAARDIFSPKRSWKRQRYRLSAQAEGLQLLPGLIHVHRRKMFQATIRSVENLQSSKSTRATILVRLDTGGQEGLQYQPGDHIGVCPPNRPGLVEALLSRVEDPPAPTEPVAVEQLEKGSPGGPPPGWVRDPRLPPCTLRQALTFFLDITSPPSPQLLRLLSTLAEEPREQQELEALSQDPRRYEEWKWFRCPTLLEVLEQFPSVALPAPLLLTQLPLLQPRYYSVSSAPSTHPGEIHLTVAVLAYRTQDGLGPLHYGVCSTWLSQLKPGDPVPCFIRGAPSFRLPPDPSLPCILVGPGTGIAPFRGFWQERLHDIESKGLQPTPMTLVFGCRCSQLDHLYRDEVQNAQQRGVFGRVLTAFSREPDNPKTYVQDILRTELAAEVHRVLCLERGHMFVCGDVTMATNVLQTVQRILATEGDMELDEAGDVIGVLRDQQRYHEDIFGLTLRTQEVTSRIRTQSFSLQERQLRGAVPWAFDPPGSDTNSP
In short: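 HEK293 cells transiently transfected with human eNOS (15 µg plasmid) or nNOS (10 µg plasmid), Fugene 6 at 3:1 µL:µg, 4 h at 37 °C, 10% CO2. Plated at 5 × 10⁵ cells/mL with compound; SEITU 100 µM final as positive control. After 24 h, activated with A23187 (83 nM final, eNOS) or ionomycin (30 µM final, nNOS). After 18 h more, NO read by DAN fluorescence. Inhibition is relative to the maximal inhibition by the control dimerization inhibitor. 3 runs, 10-point curves, n = 3/point.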

| Compound | Activity (Mus musculus) [%] | inhibition [1] [%] |
| --- | --- | --- |
| Cc1ncsc1C(=O)N(Cc1cc(=O)[nH]c2c(F)cccc12)c1cccc(Cl)c1 | 45 | – |
| CC(C)C(=O)N(Cc1cc(=O)[nH]c2c(F)cccc12)c1cccc(Cl)c1 | – | < 50 |

Reference: ChEMBL document CHEMBL1138485, “Discovery of inducible nitric oxide synthase (iNOS) inhibitor development candidate KD7332, part 1: Identification of a novel, potent, and selective series of quinolinone iNOS dimerization inhibitors that are orally active in rodent pain models” (J Med Chem, 2009)
